Runt-SMMHC FRET = inhibitors of human RUNX1 Runt domain binding to CBFb-SMMHC; inhibition, % at 20 µM; 0.74% of 220,000 active; Cerulean-Runt/Venus-CBFb-SMMHC FRET ratio 530/480, 1 h;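 active = mean inhibition across duplicate retests at 20 µM reaching about 50%, limit read from the data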;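 note: 0% = DMSO wells and 100% = wells with excess untagged CBFb-SMMHC; inhibitors lower the FRET ratio by blocking Runt binding to CBFb-SMMHC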
Runt-CBFb FRET = inhibitors of human RUNX1 Runt domain binding to CBFb; Cerulean-Runt/Venus-CBFb FRET ratio 530/480, 1 h; Q01196+Q13951; AID 1496; 0.46% of 220,000 active; inhibition, % at 20 µM;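 active = inhibition over about 50% at 20 µM in the single-dose screen, limit read from the data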;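 note: 0% = DMSO wells and 100% = excess unlabeled CBFb competitor control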
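Doses: 20 µM compound in 1% DMSO | Material: Cerulean-labeled Runt domain protein | Amount: Each fluorescent fusion protein 100 nM | Schedule: Two 1 h room-temperature incubations shielded from light | Measured by: FRET fluorescence | Evaluation: Loss of energy transfer signal | Controls: Unlabeled CBFb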
Rce1 inh = blocks yeast Ras-converting enzyme | Q03530 | yeast membranes, quenched prenylated peptide cleavage fluorescence | calls only | 0.27% of 290,000 active;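 active = fall in fluorescence gain of 50% or more versus controls, with final raw signal at or below 3038400; inconclusive = same 50% fall but final raw signal above 3038400; inactive = fall in fluorescence gain under 50%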;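 note: plate controls were neutral control wells for no effect and wells lacking membranes for full effect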
Target sequence (Q03530 whole entry, looked up): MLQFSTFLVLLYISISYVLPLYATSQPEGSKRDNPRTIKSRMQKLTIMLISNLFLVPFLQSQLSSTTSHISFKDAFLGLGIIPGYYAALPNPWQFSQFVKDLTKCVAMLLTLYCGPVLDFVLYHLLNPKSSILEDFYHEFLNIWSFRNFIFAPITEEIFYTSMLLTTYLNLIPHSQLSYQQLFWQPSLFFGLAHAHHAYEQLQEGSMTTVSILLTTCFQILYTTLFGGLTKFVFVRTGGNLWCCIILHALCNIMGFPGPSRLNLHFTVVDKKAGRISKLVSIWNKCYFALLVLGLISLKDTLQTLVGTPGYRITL
RanGTP-Impb inh = inhibitors of RanGTP-importin-beta interaction, primary screen, biochemical, FRET, CFP-Ran, YFP-importin-beta, homogeneous; 1.1% of 300,000 active; AID 2216; inhibition, % (no concentration beside the values); cell-free CFP-Ran/YFP-importin-beta FRET ratio;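 active = more than half of the replicate wells show a fall in the fluorescence ratio signal beyond about 16%, limit read from the data, passing the limit was not always enough; inconclusive = exactly half of the replicate wells pass the set limit; inactive = fewer than half of replicates pass the limit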;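 note: 0% = DMSO wells and 100% = Ran loaded with GDP instead of GTP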
Platelet DG rel = modulates dense granule release in human platelets. human platelet-rich plasma, SFLLRN dense granule ATP release, luminescence. inhibition, %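 (compounds screened at 7.5 µM in platelet-rich plasma)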. 0.22% of 300,000 active. AID 1663;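 active = mean replicate score, as percent of positive control, at or above 50; inconclusive = mean below 50 but at least one replicate at or above 50; inactive = mean and every replicate below 50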
The depositor's hits bear a star; i = inactive; ? = inconclusive; / = no result shown; + = active, no number. Compounds with a hit are over-represented: about 1.8% of the library has one in this group of screens.

SMILES	Runt-SMMHC FRET	Runt-CBFb FRET	Rce1 inh	RanGTP-Impb inh	Platelet DG rel
Cc1ccccc1-c1ccc(/C=C2/SC(N3CCOCC3)=NC2=O)o1	-42	-21	i	20*	-3
N#CC(c1nc2ccccc2nc1N1CCCC1)S(=O)(=O)c1cccs1 (stereo not given)	4	5	i	0	4
COc1ccc2sc3ccccc3c(=O)c2c1	-20	10	i	95*	6
O=C(Nc1ccccc1)OCc1cc(-c2ccccc2Cl)on1	-6	/	i	-2	52*
O=S(=O)(/C=C/c1ccccc1)Nc1ccc(F)cc1	-2	-1	i	3	0
CCc1nnc(NC(=O)C2CCCN2C(=O)Nc2ccccc2)s1 (stereo not given)	0	4	i	3	5
O=C1c2ccccc2C(O)N1CCN1CCOCC1 (stereo not given)	-2	-2	i	-2	53*
Cc1csc2nc(=O)c3ccccc3n12	-1	0	+	-1	-3
Cc1oc2cc3oc(=O)c(CCC(=O)N[C@H](C(=O)O)C(C)C)c(C)c3cc2c1C	/	/	i	2	-6
NNC(=O)c1csc(-c2cccc(C(F)(F)F)c2)n1	-4	-7	i	3	14
CCN1CCN(c2cc(=O)n(C3CCCCC3)c(=O)[nH]2)CC1	0	1	i	?	-2
O=[N+]([O-])c1cc(S(=O)(=O)N2CCOCC2)ccc1N1CCCC1	-3	4	i	-1	0
CCC(=O)N(CCC1(C(C)C)CCOC(C)(C)C1)C(C)c1cccs1 (stereo not given)	-5	-4	i	-1	7
O=C(CNC(=O)Cc1cccc2ccccc12)NCc1ccc(F)cc1	/	/	/	0	8
CC(=O)Nc1ccc(Cl)cc1C1COC(=O)C1=N (stereo not given)	-8	-6	+	19*	-2
O=c1oc2ccccc2n1CCn1c2ccccc2c2nc3ccccc3nc21	-20	-285	i	28*	32
Cn1c(=O)c(/C=C/c2ccc(F)cc2)nc2ccccc21	38	-8	i	53*	-18
Cc1ccc(S(=O)(=O)c2nnn3c2nc(N2CCC(C(N)=O)CC2)c2ccccc23)cc1	/	/	i	4	2
CCCCOC(=S)NC(=O)c1sc2ccccc2c1Cl	3	3	i	29*	-3
COc1ccc(CCNC(=O)c2cc(-c3ccccn3)nc3c(Cl)cccc23)cc1OC	0	-1	i	24*	-7
CCCc1c(O)c2ccccc2n(-c2ccccc2)c1=O	6	-1	i	-1	0
Cc1ccc(-c2nc3sc4c(c3c(=O)n2N)CCCC4)cc1	-3	-2	i	-3	-9
CC(C)CNC(=O)c1cccc2c1-c1ccccc1C2=O	/	/	i	5	-2
CCOC(=O)c1cc2ccc(OC(=O)c3ccco3)cc2oc1=O	62*	18	i	182*	22
CCn1cc(Br)c(C(=O)Nc2ccc(Cl)c(Cl)c2)n1	3	-4	i	57*	5
SMILES	Runt-SMMHC FRET	Runt-CBFb FRET	Rce1 inh	RanGTP-Impb inh	Platelet DG rel
COC(=O)C1=C(C)N=C2SC(C#N)=C(N)N2C1c1cccc(OC)c1 (stereo not given)	-31	-6	i	?	?
CCCN(CCC)c1nc2ccccc2nc1C(C#N)C(=O)OCCOC (stereo not given)	4	12	i	37*	8
Cc1cc(C)c2c(=O)n(CC(=O)N3CCC(N4CCCCC4)CC3)sc2n1	64*	-10	i	-2	-1
CCc1ccccc1N1CSC2=C(C#N)C(c3cc(OC)c(OC)cc3OC)CC(=O)N2C1 (stereo not given)	48	32	i	-112	-5
COc1cc(NC(=S)N2CCN(C/C=C/c3ccccc3)CC2)cc(OC)c1	3	0	i	2	57*
CCOC(=O)c1sc2nc(Cc3ccc(Cl)cc3)[nH]c(=S)c2c1C	0	3	i	-1	13
O=C1c2ccccc2C(=O)N1CCCc1nc2ccccc2c(=O)n1Cc1ccco1	7	130*	i	6	4
CC(C)[C@H]1COCCS(=O)(=O)N1Cc1ccccc1	/	/	i	4	-13
CCOc1ccc2nc(N3CCOCC3)nc(C)c2c1	79*	74*	i	58*	-6
Cc1ccc(S(=O)(=O)c2cc3c(=O)n4cccc(C)c4nc3n(Cc3ccco3)c2=N)cc1C	65*	48	/	/	/
Cc1ccc(N(CC(=O)NC2CCCC2)C(=O)CCC(=O)Nc2nc(C)cs2)cc1	/	/	i	?	-7
CCCOc1ccc(-c2nn(-c3ccccc3)cc2/C=C2\SC(N)=NC2=O)cc1	21	-1	i	19*	2
c1ccc(-n2nnnc2SCc2cn3cccnc3n2)cc1	-2	1	+	3	16
COc1ccc(CN2CCN(C(=O)c3cccc(OC)c3OC)CC2)cc1OC	-2	1	i	-2	12
CC(=O)c1c(O)cc(=O)oc1-c1ccc(C)cc1	/	/	i	-4	12
COc1ccccc1-c1coc2c(CN3CCCC(C)C3)c(O)ccc2c1=O (stereo not given)	/	/	i	1	0
Cc1cc(CNC(=O)COc2ccccc2)c2ccccc2n1	-1	2	i	1	-2
Cc1cccc(-c2oc3ccccc3c2-c2ccc3c(c2)OCO3)c1	/	/	+	3	2
O=C(/C=C/Nc1ccc(Br)cc1F)c1ccco1	4	2	i	-2	65*
COc1ccc(-c2cc3ccccc3n2CC(O)CNCCO)cc1 (stereo not given)	-21	-15	+	-3	-1
CCCCNC(=O)c1cc2c(=O)n3cccc(C)c3nc2n(Cc2ccncc2)c1=N	70*	20	i	188*	-10
O=C1C=C(Nc2ccc(O)cc2)C(=O)c2ccccc21	-1	4	i	-1	74*
Cc1nn(-c2ccccc2)c(C)c1/C=N/NC(=O)c1cc(C2CC2)[nH]n1	0	1	i	3	0
O=C(c1ccc(CS(=O)c2cccc(Cl)c2)o1)N1CCN(C2CCCCC2)CC1 (stereo not given)	/	/	i	2	-4
Cc1ccc(C(=O)N/C(=C\c2ccc(Br)cc2)c2nc(=S)[nH][nH]2)cc1	7	1	i	28*	2
SMILES	Runt-SMMHC FRET	Runt-CBFb FRET	Rce1 inh	RanGTP-Impb inh	Platelet DG rel
COc1ccc(CN(C2CCCC2)S(=O)(=O)c2ccc(-n3cnnn3)c(OC)c2)cc1OC	-2	-7	+	5	0
N#Cc1c(-c2ccc(Cl)cc2)c2c([nH]c1=O)-c1ccccc1OC2	82*	89*	i	68*	-16
CCn1c(CN(C)c2ccccc2)nc2ccccc21	/	/	i	1	0
CC1(C)CC(N2CCC(=O)NC2=S)CC(C)(C)N1	/	/	i	1	69*
O=C(NC1CCSc2ccccc21)c1cccc(S(=O)(=O)N2CCOCC2)c1 (stereo not given)	/	/	i	-3	2
CCCc1cc(NCC2CCCO2)n2c(nc3ccccc32)c1C#N (stereo not given)	55*	20	i	52*	-3
